# STEP inh – STEP (human) phosphatase inhibition; P54829; recombinant STEP, OMFP fluorogenic substrate, fluorescence; inhibition, % at 20 µM; 360,000 tested, 0.25% active;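 active means inhibition at 20 µM, scaled per plate between control wells, above about 37%, limit read from the data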;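 further: 0% = DMSO with enzyme and substrate and 100% = substrate only without enzyme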
#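 material = STEP tyrosine phosphatase | reagent = fluorogenic phosphatase substrate OMFP at 25 µM final | doses = single compound dose of 20 µM, 1% DMSO final | schedule = 20 min reaction, room temperature, in the dark | measured by = fluorescence, 480/540 nm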
# PP1 inh – PP1-alpha (human) inhibition in PP5 counter-screen | 320,000 tested, 0.9% active | inhibition, % at 6.7 µM | purified PP1alpha, OMFP fluorescence;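 active means inhibition above the mean inhibition of all tested compounds plus 3 SD, computed separately for each screening campaign, cut at about 15% in these data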
# PP5 inh – PP5 (human) phosphatase inhibition; P53041; purified PP5c, OMFP substrate fluorescence; inhibition, % at 6.7 µM; 320,000 tested, 0.18% active;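 active means inhibition above the campaign's mean inhibition across all tested compounds plus 3 SD, cut at about 9.5% in these data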;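 further: 0% = DMSO only and 100% = 100 µM cantharidin control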
# Target sequence (P53041 whole entry, looked up): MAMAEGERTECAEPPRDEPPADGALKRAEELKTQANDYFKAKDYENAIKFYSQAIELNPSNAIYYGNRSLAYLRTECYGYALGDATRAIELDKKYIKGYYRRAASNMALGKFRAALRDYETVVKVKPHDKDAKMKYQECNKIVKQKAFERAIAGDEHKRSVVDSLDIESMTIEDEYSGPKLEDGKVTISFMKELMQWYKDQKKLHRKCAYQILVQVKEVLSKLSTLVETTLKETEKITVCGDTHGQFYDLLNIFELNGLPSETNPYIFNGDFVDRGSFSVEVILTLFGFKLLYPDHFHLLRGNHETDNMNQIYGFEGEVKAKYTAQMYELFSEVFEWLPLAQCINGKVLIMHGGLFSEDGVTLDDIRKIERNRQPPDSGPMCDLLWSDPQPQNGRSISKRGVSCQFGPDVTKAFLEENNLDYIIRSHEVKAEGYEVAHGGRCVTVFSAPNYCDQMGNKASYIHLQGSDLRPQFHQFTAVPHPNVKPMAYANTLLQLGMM
# Scp1 inh – Scp-1 (human) phosphatase inhibition. Q9GZU7. Recombinant Scp1, phosphopeptide, malachite green phosphate absorbance. inhibition, % at 20 µM. 340,000 tested, 0.88% active. AID 493091;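 active means inhibition above about 50% at 20 µM, limit read from the data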;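 further: plate controls were DMSO wells with enzyme for no effect and wells lacking enzyme for full effect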
#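 Test system: SCP-1 phosphatase catalytic domain, residues 76-261; measured by: colorimetric phosphate reagent with accelerator and stabiliser, absorbance at 630 nm; timing: enzyme reaction 45 min at room temperature, colour 5 min, stabilisation 30 min; also added: Phosphorylated 17-residue peptide substrate; compound dosing: one concentration, 20 µM, with 1.0% DMSO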
# LMPTP inh – blocks human LMPTP phosphatase; P24666; recombinant LMPTP-A, OMFP fluorogenic substrate, fluorescence intensity; inhibition, % at 20 µM; 360,000 tested, 0.22% active; AID 651560;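 active means compounds that cut the enzyme signal by at least half of the control window in the single-dose screen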;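 further: plate controls were DMSO wells with enzyme plus substrate for no effect and substrate without enzyme for full effect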
# Target sequence (P24666 whole entry, looked up): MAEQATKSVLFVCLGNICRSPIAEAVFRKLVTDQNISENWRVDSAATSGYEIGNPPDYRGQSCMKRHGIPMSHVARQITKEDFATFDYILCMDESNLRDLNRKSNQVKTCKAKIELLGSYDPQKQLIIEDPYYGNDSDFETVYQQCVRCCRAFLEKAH
#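 Test system: LMPTP-A phosphatase enzyme. Amount: LMPTP-A at 0.625 nM final in the reaction. Reagent: OMFP substrate, 400 µM final. Times: 50 min at room temperature. Signal: endpoint fluorescence intensity from OMFP dephosphorylation. Read-out basis: % inhibition. Benchmarks: no-enzyme and uninhibited controls.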
# PP1 inh confirm – confirmation of human PP1 phosphatase inhibitors | AID 2358 | shares compounds with PP1 inh | purified PP1alpha, OMFP substrate fluorescence | 1,900 tested, 52% active | inhibition, % at 6.7 µM;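 active means mean PP1 inhibition above a set limit taken from the earlier primary screen, cut at about 15% in these data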
# PP5 inh counter – PP5 phosphatase inhibition, counter-screen for PP1 inhibitors; inhibition, % at 6.7 µM; purified PP5c, OMFP fluorescence; AID 2360; shares compounds with PP1 inh; 1,900 tested, 4% active;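 active means mean PP5 inhibition over triplicate wells above about 9.5% taken from the earlier PP1 screen, limit read from the data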
# Numbers without * were called inactive; / = not tested or not shown. Shown are actives, neighbours in structure and some others; about 1.9% of the full set was active somewhere.
SMILES,STEP inh,PP1 inh,PP5 inh,Scp1 inh,LMPTP inh,PP1 inh confirm,PP5 inh counter
COc1ccc(CN2CCNC(=O)C2CC(=O)NC2CCCCCCC2)cc1OC (stereo not drawn),1,-2,2,-8,-1,/,/
COc1ccc(-c2cc3nc4ccccc4n3c(N)c2C#N)cc1,62*,18*,-5,17,58*,17*,-4
O=C(O)c1[nH]c2ccccc2c1C(c1ccccc1)c1c(C(=O)O)[nH]c2ccccc12,2,6,3,-15,1,/,/
O=C(Nc1ccc(S(=O)(=O)Nc2nccs2)cc1)c1ccc(N2C(=O)c3ccccc3C2=O)cc1,-3,28*,-2,-6,2,15,-1
N/C(=N\O)c1ccc(NC(=O)c2ccc(Br)o2)cc1,-3,-1,0,-6,-1,/,/
O=C(C1=C(O)C(=O)N(CCN2CCOCC2)C1c1ccc([N+](=O)[O-])cc1)c1cc2ccccc2o1 (stereo not drawn),6,14,1,-2,2,/,/
CCOc1cc(/C=C2\SC(N)=NC2=O)ccc1O,2,-1,1,-3,-5,/,/
Cc1ccc(C(=O)Nc2nnc(CC(=O)N/N=C/c3ccc(O)c(O)c3)s2)cc1,6,18*,-1,31,24,9,-6
COc1ccc(NC(=O)CN2C(=O)NC(C)(c3ccccc3)C2=O)cc1Cl (stereo not drawn),-1,-88,1,-5,0,1,2
NC(=O)[C@H]1CC2(CC(c3cccc(NC(=O)CC(c4ccccc4)c4ccccc4)c3)=NO2)CN1C(=O)CC(c1ccccc1)c1ccccc1 (stereo partly drawn),-1,22*,5,-15,2,29*,12*
CC(=O)Nc1ccc(OC(=O)c2c(-c3ccccc3Cl)noc2C)cc1,-1,-2,4,-7,-1,/,/
Cc1c(NC(=O)c2cccnc2C(=O)O)cccc1C(=O)O,-2,25*,0,-6,-3,0,3
CCCCCCCCCCOC(=O)Cn1c(COc2ccccc2C)[n+](C)c2ccccc21,10,44*,6,16,8,16*,4
CCCCCCCCC/C(=N\O)c1ccccn1,-1,32*,5,0,3,28*,-5
Nc1cc2nc3ccccc3oc-2cc1=O,-3,19*,4,10,2,2,7
Cn1c(=O)[nH]c2ncccc21,-1,28*,-1,-7,-2,-3,-6
CC(Sc1nnc(-c2cccnc2)n1C)C(=O)N1CCOCC1 (stereo not drawn),1,-4,1,2,-2,/,/
Cc1ccccc1C(=O)OCC(=O)N(C)c1c(N)n(Cc2ccccc2)c(=O)[nH]c1=O,1,-7,0,-5,-1,/,/
Cc1cc(NC(=O)C(C)SCC(=O)Nc2ccc(C(=O)OC(C)C)cc2)no1 (stereo not drawn),0,/,/,/,0,/,/
CC[C@@H](C)[C@H](CNC)NC[C@@H](Cc1cccc2ccccc12)NCCc1cccc(C(F)(F)F)c1,5,25*,5,-2,4,-11,4
CCN(c1ccc(NC(=O)COC(=O)CCC(=O)c2ccc(F)cc2)cc1)C(C)C,0,3,1,-5,-1,/,/
O=C(O)c1cccc(-c2ccc(/C=N/Nc3ccc([N+](=O)[O-])cc3)o2)c1,-8,6,5,3,11,/,/
O=C(O)c1cc(NCc2ccccc2C(F)(F)F)ccc1N1CCOCC1,1,0,2,-5,0,/,/
Cc1ccc(Nc2c(-c3ccccn3)nc3ccc(C)cn23)cc1,4,71*,5,1,4,42*,1
CCCCCSc1nncc(=O)[nH]1,-5,-10,4,-4,0,/,/
SMILES,STEP inh,PP1 inh,PP5 inh,Scp1 inh,LMPTP inh,PP1 inh confirm,PP5 inh counter
O=C(CCN1C(=O)/C(=C/C=C/c2ccccc2)SC1=S)Nc1cccnc1,0,20*,-1,-6,4,13,-2
O=C(Nc1ccc(F)cc1)C1CCCO1 (stereo not drawn),-1,-4,1,-8,-1,/,/
Cc1ccc2[nH]c3ccccc3c(=O)c2c1,5,-1,2,-9,1,/,/
Cc1ccc(N2CC(C(=O)OCC(=O)NNC(=O)c3ccccc3)CC2=O)cc1 (stereo not drawn),-1,35*,-1,0,-1,-3,-3
COc1cc(C(=O)NCc2cc(C)nc3ccccc23)cc(OC)c1OC,-1,-2,1,-3,3,/,/
Cc1ccc(Nc2c(-c3ccccn3)nc3cc(C)ccn23)cc1,3,40*,5,-7,0,42*,3
COc1cc(Cl)cc(/C=C/c2ccc3cccc(O)c3n2)c1OC,2,3,-1,-6,0,/,/
O=c1nc2sc3ccccc3n2c(=O)n1-c1cccc(Cl)c1,0,-3,3,-2,-1,/,/
Cc1ccc([N+](=O)[O-])cc1NC(=O)Cc1ccc(F)cc1,-1,-3,-1,-1,-1,/,/
COc1ccc(NC(=O)c2cc(C)no2)cc1Cl,-1,-4,1,8,1,/,/
COc1ccccc1Sc1nc(-c2ccccn2)ncc1OC,4,44*,4,-2,1,46*,-6
COc1ccccc1OCCNC(=O)c1ccc(Br)cc1,0,-3,3,-2,0,/,/
Cc1ccc(NC(=O)/C(=C\c2cccc([N+](=O)[O-])c2)NC(=O)c2cccs2)cc1,-2,24*,-3,-1,2,18*,-4
O=c1cc(-c2ccc(O)c(-c3c(O)cc(O)c4c(=O)cc(-c5ccc(O)cc5)oc34)c2)oc2cc(O)cc(O)c12,-3,31*,1,3,1,21*,-2
COCCCNC(=O)CSc1ccsc1[N+](=O)[O-],1,-2,2,19,1,/,/
O=C(Nc1nc2c(Cl)ccc(Cl)c2s1)C1CC1,1,2,3,-9,-1,/,/
N#C/C(=C/c1ccc(Sc2nc3ccccc3[nH]2)o1)c1ccccc1F,-1,37*,7,-2,2,3,0
